Results on 48 sequences are retold here after the EternaBench riboswitch data.

The data set relates to MS2 coat protein. The data set is described as follows: apparent Kd, MS2 coat protein; higher = weaker binding; RNA-MaP array; FMN 200 µM where present. In a few lines:
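The apparent Kd is the median of filtered binding-curve fits, one per cluster, to green signal normalised to red-channel RNA signal and control-cluster median Fmax. The clusters were on Illumina sequencing chips, and stalled E. coli RNA polymerase had transcribed the designs on them. Titration used SNAP-549-labelled MS2 coat protein from 0.7 or 1.5 nM, doubling to 3 µM, without and then with constant ligand, in 100 mM Tris-HCl pH 7.5, 80 mM KCl, 4 mM MgCl2, BSA, DTT, yeast tRNA and Tween-20.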

Setting [1] is: designed as: ON switch for flavin mononucleotide, no ligand.
Setting [2] is: ligand present: flavin mononucleotide, designed as: ON switch for flavin mononucleotide.
Setting [3] is: designed as: OFF switch for flavin mononucleotide, no ligand.
Setting [4] is: ligand present: flavin mononucleotide, designed as: OFF switch for flavin mononucleotide.

On to “GUAGCUAUCGGAGGAUAUUCAUACCGGAAACGGACAUGAGGAUCACCCAUGUGGCGAAAGCCCUGGGAGAAGGCCGAUAGCUAC”, for which the apparent Kd (commonly a dissociation constant that holds for the conditions of the assay) under setting [1] came out at 382 nM and the “apparent Kd” value under setting [2] amounted to 259 nM.
Take “UGCACCAACGAGAAGGCACAGAUCCAGCUCUUGACAUGAGGAUCACCCAUGUGAGGAUAUCGUAGGUGCGAUUUGGGACAAUCU”: the “apparent Kd” value came out at 11 nM under setting [3] and 91.8 nM under setting [4].
As for “GUCAGCUCGUGAGGAUAUACAACACUGCUUCGGCAGUGUAUUGAGAUCACAUGAGGAUCACCCAUGUAGAAGGCACGAGCUGAU”, the “apparent Kd” value is 12.9 nM under setting [3] and 225 nM under setting [4].
In the same order, the values of “UAUUUACAUGAGGAUCACCCAUGUCAGGAUAUGUUUCUAUCGUCGAAAGAUGAUAUUUGCAGAAGGGACAAUAU” are 36.1 nM and 72.5 nM.
On the same counts, the results for “UAGUGGCAAGGAUAUACAGUGGAGAGGAUUGCAAGAGGUGGACAUGAGGAUCACCCAUGUAGAAGGUGCAGAGA” are 298 nM and 182 nM.
With “AUUGUAAUGUCAGGAUAUAUUAUAUUUUACAUAGUAGAAGGGAUAAUUAUACUCAUGUACAUGAGGAUCACCCAUGUUAAAUAU”, the “apparent Kd” value was 179 nM under setting [1] and 29.6 nM under setting [2].
On the same counts, the results for “GCGUUCUUGUAGAAGGUACAUACAAUAUCUUAUAAACACAUGACACAUGAGGAUCACCCAUGUUGUAAGGAUAUACAUGAACGC” are 6.29 nM and 7.73 nM.
Regarding “GGUCGACAUGAGGAUCACCCAUGUCAGGAUAUCGUCACUGGAGCUGCGGCUCCAGUGACGAGAAGGGAUAUGAU”, the “apparent Kd” value runs as follows: under setting [3], 41.3 nM; under setting [4], 37.4 nM.
On the same counts, the results for “AACCCUACUGAGGAUAUGAAACGGCUAGACGCAUCAGAAGGCAGUACAUGAGGAUCACCCAUGUACCUCCGGGC” are 13.3 nM and 20.9 nM.
With “AUAUCUAUGUAAGGAUAUAGAUGGUAUACGCCUCCGACAUGAGGAUCACCCAUGUUAUAUUUUGUCUAGAAGGUACAUUGUCGG”, the “apparent Kd” value came out at 383 nM under setting [1] and 305 nM under setting [2].
With “AGUAGAUCAGGAUAUACAUAAAUGAUAAUUAUGUAAAUUCUACAUGAGGAUCACCCAUGUAGAAGGGAUCUACA”, the “apparent Kd” value stood at 14.4 nM under setting [3] and 14 nM under setting [4].
In the same order, the values of “GUCAGCUCGUGAGGAUAUACAACACUGCUUCGGCAGUGUAUUAAGAUCACAUGAGGAUCACCCAUGUAGAAGGCACGAGCUGAU” are 42.1 nM and 832 nM.
In the same order, the values of “CUCCGACAUGUAGGAUAUGCGUGGCGAAGCUAUGCAGAAGGACAUGAGGAUCACCCAUGUCUUUCCGUCUGCGUACAGACGGAG” are 17.4 nM and 57.3 nM.
On to “GUUAAACAUGAGGAUCACCCAUGUAAGGAUAUGCUGCGGUCGAGAUGAAGUGAAUGCAGCAGAAGGUACAAUUG”, for which the “apparent Kd” value is, setting by setting: under setting [3], 116 nM; under setting [4], 99.9 nM.
Take “GAGCGGCGUACAGGAUAUCCUACAUGAGGAUCACCCAUGUCACAUUUACACGAGAACGUGUACGAGGAGAAGGGUGGGUUCGUG”: the “apparent Kd” value reads like this: under setting [1], 287 nM; under setting [2], 588 nM.
For “UUUUAGAUCCGAGGAUAUACAAUCCGGAAACGGUACAUGAGGAUCACCCAUGUAGAAGGCGGAUCUACAGGUACUAAAGUAUUU”, the “apparent Kd” value by setting is: under setting [3], 10 nM; under setting [4], 8.84 nM.
For the sequence “GUGAUACAUGAGGAUCACCCAUGUCACCUCACACGAGGAUAUCUGUGCAGUACUCAGUACGGAGAAGGCGUGGAAA”, the “apparent Kd” value came out at 96.7 nM under setting [1] and 26.4 nM under setting [2].
On the same counts, the results for “GCAGCACAGAUUUACAUGAGGAUCACCCAUGUCUAUUAAGAUGAGGAUAUGCUUCGAAUGAUGUUGCAGAAGGCAUUGUGCUGC” are 10.9 nM and 6.6 nM.
Take “CCGUAGUACUGGGAUCCGGGCCUACAUGAGGAUCACCCAUGUCAGGAUAUACGCGAGAUAAAUACGUAGAAGGGACACAGAUGA”: the “apparent Kd” value by setting is: under setting [3], 19.7 nM; under setting [4], 33.1 nM.
On the same counts, the results for “GUCGGAAACGACAAUGAUAGGACUGAGGAUAUACAUAAAUAAUCCUCUACAUGAGGAUCACCCAUGUAGAAGGCAGUCCUAUCU” are 19 nM and 24.6 nM.
In the same order, the values of “AGAUAACAUGUAGGAUAUCGAGGCCUGAGGCCUCGAGAAGGACAUGAGGAUCACCCAUGUUUGCCGAGCAUGGAAUCCCGCACU” are 58.6 nM and 425 nM.
On to “AAUACUUAGUAAGGAUAUACUAGCGAUUAGCUUGUAGAAGGUACAGUCUUAUGUAUAACAUGUUAACAUGAGGAUCACCCAUGU”, for which the “apparent Kd” value by setting is: under setting [1], 67.2 nM; under setting [2], 35.1 nM.
As to “CGGUAGGGAGGAUAUCCAAUAUAUGACAUGAGGAUCACCCAUGUUUCCACUCGUACCUCCGGAGAAGGCCCAUCCC”, the “apparent Kd” value reads like this: under setting [3], 19.7 nM; under setting [4], 20.4 nM.
In the same order, the values of “GGAUAGGACAGAGGAUAUACGUGCUAGAGAUACUAGCAAAAUUUCCUCACAUGAGGAUCACCCAUGUAGAAGGCUGUCCUAUCU” are 45.2 nM and 882 nM.
“CUAUUGGUAACAGGAUAUAUGAGUCCUACAUGAGGAUCACCCAUGUAGGUGAUCAAACGUGAUUAGUAGAAGGGUUACCAAUAG”: the “apparent Kd” value runs as follows: under setting [1], 15.6 nM; under setting [2], 7.77 nM.
As to “GAUAAUAUAGGAUAUACAUGAGGAUCACCCAUGUCCCGAUAUUAGGAGGACCUCCUCGGUAGAAGGAUAUGUGC”, the “apparent Kd” value is, setting by setting: under setting [3], 129 nM; under setting [4], 131 nM.
On the same counts, the results for “AAGAGCGAUUCUCCCUUCCUACAUGAGGAUCACCCAUGUACGAGAAGGCGCCGUGGAUACCACGGUGAGGAUAUCGUGCGUUAC” are 4.55 nM and 5.13 nM.
Consider “GCUAUCGUUGUAGGAUAUGCUUGCCAAAGGCGAGCAGAAGGACAUGAGGAUCACCCAUGUCAGUGGUUGAAGAGAAGAGAUGGC”, for which the “apparent Kd” value reads like this: under setting [3], 27 nM; under setting [4], 61.5 nM.
Consider “UUUUAACAUGAGGAUCACCCAUGUGAGGAUAUCGAAAUUUAUAUUUAUAUUUAUUAAUCGAGAAGGCACAUUUU”, for which the “apparent Kd” value stood at 132 nM under setting [3] and 162 nM under setting [4].
On the same counts, the results for “UGAAAUCAUGUAGGAUAUGCAUGGCGAAGCUACGCAGAAGGACAUGAGGAUCACCCAUGUUAUAGCUACCCGUUACGGUGGCAA” are 135 nM and 155 nM.
On the same counts, the results for “AAUACGUCAGGAUAUCUGAUGUCUAACUUCGGUUAGACAUCAGAGAAGGGACAUGAGGAUCACCCAUGUAUAAA” are 51.1 nM and 44.9 nM.
As for “GUGGUACAUGAGGAUCACCCAUGUGUGGGCGCGUGAGGAUAUGUCCGUACCUGGCGUACGAUAGAAGGCAUGGUGC”, the “apparent Kd” value worked out at 73.9 nM under setting [1] and 34.6 nM under setting [2].
“AAAUAAAACGAUCGGCGAUCCAUACAUGAGGAUCACCCAUGUAGAAGGCACUCUACAAAGUAGAGUGAGGAUAUACGAGAUCGA”: the “apparent Kd” value was found to be 7.13 nM under setting [3] and 95.5 nM under setting [4].
On the same counts, the results for “AAGUCAGCAGGAUAUGCGAUGUUGGGCUAGGUAGCGUGACCACAUGAGGAUCACCCAUGUAGAAGGGCUGGCUA” are 33.4 nM and 34.4 nM.
Turning to “AUAUGAUAGAUAGGAUAUACUGAGGUUGAAUGGGUAGAAGGAUCGAUAGGGAAGACUACAUGAGGAUCACCCAUGUUGUGGAUU”, the “apparent Kd” value is, setting by setting: under setting [1], 88.4 nM; under setting [2], 52.6 nM.
In the case of “AAAGCAACAUGAGGAUCACCCAUGUAGGAUAUCGCUAUUGUAAUCAUGAAACAUGAUUACAAUAGCGAGAAGGACAUAUGCGGG”, the “apparent Kd” value runs as follows: under setting [3], 42.5 nM; under setting [4], 45.2 nM.
On the same counts, the results for “AAAAACCGAGGAUAUACAUGAGGAUCACCCAUGUCAAAAAAAAAAAAAAAAAAAAAAGGUAGAAGGCGGAAAAA” are 64.3 nM and 57.9 nM.
For the sequence “AGUGUCAUCCAGAAGGAGAUGGACAUGAGGAUCACCCAUGUUCCAUGAUCUAGGAUAUGGAUGAUACAGCUACGUUUCGUAGCA”, the “apparent Kd” value was 4.61 nM under setting [1] and 4.73 nM under setting [2].
Turning to “CCGAAUAUGCAGGAUAUCGUAUAGGAAACUAUACGAGAAGGGUAAACAUGAGGAUCACCCAUGUUCCUUAACGG”, the “apparent Kd” value turned out to be 20.8 nM under setting [3] and 19.2 nM under setting [4].
On to “GGAGGACAUCAAUACAUGAGGAUCACCCAUGUCGAAUGAUAUGAGGAUAUGCAUCGGAAAACGAUGUAGAAGGCAUAGUCCUCC”, for which the “apparent Kd” value reads like this: under setting [1], 15.1 nM; under setting [2], 6.06 nM.
As for “GUGCUUGUCGGAGGAUAUGGUUACAUGAGGAUCACCCAUGUUAUGCUUGGUUACUUGUUUAGUUUCCAGAAGGUCGGUUGGUUG”, the “apparent Kd” value under setting [3] is 61.1 nM and the “apparent Kd” value under setting [4] worked out at 71.2 nM.
In the case of “GGUCGUCAAAUUAACAUGAGGAUCACCCAUGUGAAAACACAUGAGGAUAUGCAUCCUAAUUGGAUGCAGAAGGCAUGGACGACC”, the “apparent Kd” value was 16.5 nM under setting [1] and 6.21 nM under setting [2].
With “GUCUACAUGACAUGAGGAUCACCCAUGUGUUAUAUUUUUACUAAGGAUAUAUUUUUAAUGUUGAGAUAGAAGGUAGUUUCGGUC”, the “apparent Kd” value by setting is: under setting [3], 43 nM; under setting [4], 45.5 nM.
For “CUUCAGUCAGGAUAUGUUAAUCUCGCCACUCGGCGAGCCGGACAGAAGGGACAUGAGGAUCACCCAUGUUAAAA”, the “apparent Kd” value runs as follows: under setting [3], 37.6 nM; under setting [4], 22.2 nM.
In the case of “UUUAUAUUCAGAGGAUAUUGAUGUUGUAUUUUACAAGAAGGCUGUUUGUUUUGUAAUGUUAUUAUACAUGAGGAUCACCCAUGU”, the “apparent Kd” value is, setting by setting: under setting [1], 20.6 nM; under setting [2], 17.3 nM.
As to “AAACACGGACAUGAGGAUCACCCAUGUGGCGAAAGCCUUGGGAGAAGGCCGUAUGCAAAGCAUACGGAGGAUAUCCAUACCGUG”, the “apparent Kd” value reads like this: under setting [1], 18.1 nM; under setting [2], 6.34 nM.
“GCCGUAAGUGUGAGGAUAUACCUAUGGAUACAUAGGUAGAAGGCACAUGAGGAUCACCCAUGUUCUUAAUCGGC”: the “apparent Kd” value by setting is: under setting [3], 130 nM; under setting [4], 296 nM.
On the same counts, the results for “GGGUAGAUCCGAGGAUAUACAAUCCGGAAACGGUACAUGAGGAUCACCCAUGUAGAAGGCGGAUCUACAGGUACUAAAGUACCC” are 6.32 nM and 8.65 nM.
